Assay outcomes from PubChem BioAssay.
HCV core dimer: HCV core protein dimerization inhibition | TR-FRET GST/Flag-core106 dimerization, 1536-well | inhibition, % at 5 µM | 300,000 tested, 0.33% active;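 active means inhibition above the mean of all tested compounds plus 3 SD, set per screening campaign, cut at about 45% in these data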
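Test system: GST/Flag-tagged HCV core106 proteins; Medium: KF-containing HEPES buffer, pH 7.45, DTT, CHAPS, BSA; Times: compound-protein-antibody incubation 4 h at 22.5 °C; Detection: TR-FRET 671 and 617 nm emission; Benchmarks: wells lacking GST-core106 and wells with excess unlabelled core106.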
NPR2 activator: GC-B (human) receptor activation. P20594. activation, % at 10 µM. HEK293-GC-B cells, CNP EC30, cGMP TR-FRET; 0% at EC30 CNP, 100% saturating CNP. 370,000 tested, 0.11% active;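 active means activation at 10 µM reaching about 35% in either raw or pattern-adjusted values, limit read from the data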
GC-A act: GC-A (human) enzyme activation. P16066. HEK293 GC-A cells, cGMP TR-FRET, EC30 ANP; 0% at EC30 ANP, 100% saturating ANP. 370,000 tested, 0.14% active. activation, % at 10 µM; in the data active means activation above about 40%
Target sequence (P16066 whole entry, looked up): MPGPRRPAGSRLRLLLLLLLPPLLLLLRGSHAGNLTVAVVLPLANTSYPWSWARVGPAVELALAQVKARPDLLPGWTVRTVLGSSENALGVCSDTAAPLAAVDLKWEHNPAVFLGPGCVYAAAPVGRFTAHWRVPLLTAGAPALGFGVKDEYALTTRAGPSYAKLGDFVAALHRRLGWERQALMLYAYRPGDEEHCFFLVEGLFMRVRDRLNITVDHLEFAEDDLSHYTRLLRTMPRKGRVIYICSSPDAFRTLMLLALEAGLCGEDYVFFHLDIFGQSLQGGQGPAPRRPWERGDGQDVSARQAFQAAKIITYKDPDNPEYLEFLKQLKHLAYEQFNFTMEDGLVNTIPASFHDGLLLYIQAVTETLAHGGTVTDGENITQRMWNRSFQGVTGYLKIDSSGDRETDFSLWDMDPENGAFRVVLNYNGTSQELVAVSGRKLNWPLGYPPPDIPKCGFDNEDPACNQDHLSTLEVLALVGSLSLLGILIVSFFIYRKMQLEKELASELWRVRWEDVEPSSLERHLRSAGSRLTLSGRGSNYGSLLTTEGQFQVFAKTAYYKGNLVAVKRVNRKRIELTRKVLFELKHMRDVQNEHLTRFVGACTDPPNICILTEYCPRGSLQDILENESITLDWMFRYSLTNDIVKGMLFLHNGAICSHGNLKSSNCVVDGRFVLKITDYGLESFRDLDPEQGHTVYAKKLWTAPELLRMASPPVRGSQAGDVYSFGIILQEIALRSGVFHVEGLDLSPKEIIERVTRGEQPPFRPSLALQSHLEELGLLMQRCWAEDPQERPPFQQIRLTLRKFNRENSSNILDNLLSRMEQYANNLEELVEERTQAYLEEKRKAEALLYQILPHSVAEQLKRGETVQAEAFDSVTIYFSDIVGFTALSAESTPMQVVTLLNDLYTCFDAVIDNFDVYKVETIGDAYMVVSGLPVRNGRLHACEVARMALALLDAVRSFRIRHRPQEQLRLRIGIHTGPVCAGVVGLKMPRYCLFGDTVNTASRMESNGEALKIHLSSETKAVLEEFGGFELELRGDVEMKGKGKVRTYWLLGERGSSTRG
ASAP1 inh: blocks human ASAP1-stimulated Arf1 GTP hydrolysis; Q9ULH1; GDP FP detection; inhibition, % at 16.5 µM; 360,000 tested, 0.19% active; in the data active means inhibition above about 25%
CTSL1 counter: counter-screen for PFM18AAP inhibitors: inhibitors of F. hepatica cathepsin L1 | recombinant F. hepatica cathepsin L1, Z-Leu-Arg-MCA fluorescence | inhibition, % at 5.96 µM | 300,000 tested, 0.49% active | AID 1906;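 active means inhibition above the mean of all tested compounds plus 3 SD, set per screening campaign, cut at about 17% in these data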
ARFGAP1 inh: inhibitors of rat ARFGAP1. Q62848. 360,000 tested, 0.26% active. inhibition, % at 16.5 µM. Arfgap1-stimulated ARF1 GTP hydrolysis, GDP FP detection;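 active means inhibition above a per-plate limit, mean inhibition of low control wells plus 3 SD, cut at about 25% in these data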
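System: truncated rat Arfgap1 GAP domain / Benchmarks: high control wells lacking Arfgap1, low control full reaction with DMSO / Times: compound-enzyme preincubation 20 min, reaction 120 min, detection 60 min, 25 °C / Repeats: one replicate per compound / Also added: human ARF1(Δ1-17)-GTP substrate / Measured by: Tracer-displacement fluorescence polarization with EDTA stop, 620/688 nm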
Hits are given with their value. This is a sample that favours compounds with a hit; in the whole collection about 1.2% have one here.

How did O=C(CSc1nnc(-c2ccco2)o1)c1ccc[nH]1 do in these assays?
HCV core dimer: 63; NPR2 activator: inactive; GC-A act: inactive; ASAP1 inh: inactive; CTSL1 counter: inactive; ARFGAP1 inh: inactive

Results for Cc1cc(OCC(=O)NC2CC(C)(C)NC(C)(C)C2)c2c(C)cc(=O)oc2c1 ?
HCV core dimer: inactive; NPR2 activator: inactive; GC-A act: inactive; ASAP1 inh: inactive; CTSL1 counter: inactive; ARFGAP1 inh: inactive

How did O=C1C(Nc2cccc(O)c2)=C(N2CCCCC2)C(=O)c2ccccc21 do in these assays?
HCV core dimer: inactive; NPR2 activator: inactive; GC-A act: inactive; ASAP1 inh: inactive; CTSL1 counter: 86; ARFGAP1 inh: inactive

What do the screens show for `O=C(Nc1ccc(Oc2ccccc2)cc1)c1csc([C@H]2C[C@H](O)[C@@H](CO)O2)n1`?
NPR2 activator: inactive; GC-A act: inactive; ASAP1 inh: inactive; ARFGAP1 inh: inactive

How did CCOC(=O)Cc1csc(NC(=O)COc2ccc3ccccc3c2)n1 do in these assays?
HCV core dimer: inactive; NPR2 activator: inactive; GC-A act: inactive; ASAP1 inh: inactive; CTSL1 counter: inactive; ARFGAP1 inh: inactive

What do the screens show for `COc1ccc(OC)c2c1C(=O)C(Cl)=C(Cl)C2=O`?
HCV core dimer: inactive; NPR2 activator: inactive; GC-A act: 43; ASAP1 inh: inactive; CTSL1 counter: inactive; ARFGAP1 inh: inactive

How did COCCNc1nnnc2c1sc1nc(N3CCOCC3)c3c(c12)CC(C)(C)OC3 do in these assays?
HCV core dimer: inactive; NPR2 activator: inactive; GC-A act: inactive; ASAP1 inh: inactive; CTSL1 counter: inactive; ARFGAP1 inh: inactive

What do the screens show for `Cn1c(=O)n(Cc2ccccc2Cl)c2ccccc21`?
HCV core dimer: inactive; NPR2 activator: inactive; GC-A act: inactive; ASAP1 inh: inactive; CTSL1 counter: inactive; ARFGAP1 inh: inactive

Results for C=CCNc1nc(NCCNC(C)=O)c2sc(-c3ccccc3)cc2n1 ?
NPR2 activator: inactive; GC-A act: inactive; ASAP1 inh: inactive; ARFGAP1 inh: inactive

Results for CC(C)C[C@H](NC(=O)C1(c2ccccc2)CCN(C(=O)[C@H]2CSCN2C(=O)OC(C)(C)C)CC1)C(=O)O ?
HCV core dimer: inactive; NPR2 activator: inactive; GC-A act: inactive; ASAP1 inh: inactive; CTSL1 counter: inactive; ARFGAP1 inh: inactive

Results for O=C(CSc1nc2ccccc2c(=O)n1-c1ccccc1)N1CCc2ccccc21 ?
HCV core dimer: inactive; NPR2 activator: inactive; GC-A act: inactive; ASAP1 inh: inactive; CTSL1 counter: inactive; ARFGAP1 inh: inactive

Results for COCCN(C(=O)COC(=O)c1cc2c(s1)CCC2)c1c(N)n(Cc2ccccc2)c(=O)[nH]c1=O ?
HCV core dimer: 69; NPR2 activator: inactive; GC-A act: inactive; ASAP1 inh: inactive; CTSL1 counter: inactive; ARFGAP1 inh: inactive

What do the screens show for `CC1(C)Cc2c(C#N)c(N)n(-c3ccccc3)c(=S)c2CO1`?
HCV core dimer: inactive; NPR2 activator: inactive; GC-A act: inactive; ASAP1 inh: inactive; CTSL1 counter: inactive; ARFGAP1 inh: inactive

How did COc1cc(C2SCC(=O)N2Cc2ccccc2)cc(OC)c1OC (stereo not given) do in these assays?
HCV core dimer: inactive; NPR2 activator: inactive; GC-A act: inactive; ASAP1 inh: inactive; CTSL1 counter: inactive; ARFGAP1 inh: inactive

How did COC(=O)c1nnn(CC(=O)Nc2cc(Cl)ccc2C)c1C(=O)OC do in these assays?
HCV core dimer: inactive; NPR2 activator: inactive; GC-A act: inactive; ASAP1 inh: inactive; CTSL1 counter: inactive; ARFGAP1 inh: inactive

Results for Cc1ccc(C(=O)CCS(=O)(=O)c2ccc(Br)cc2)cc1 ?
HCV core dimer: inactive; NPR2 activator: inactive; GC-A act: 46; ASAP1 inh: inactive; CTSL1 counter: inactive; ARFGAP1 inh: inactive

Results for CCOC(=O)NN1C(=O)c2ccccc2NC1c1ccccc1F (stereo not given) ?
HCV core dimer: inactive; NPR2 activator: inactive; GC-A act: inactive; ASAP1 inh: inactive; CTSL1 counter: inactive; ARFGAP1 inh: inactive

How did NC(=S)N/N=C/c1ccc2cccc(OCc3ccccc3)c2n1 do in these assays?
HCV core dimer: inactive; NPR2 activator: inactive; GC-A act: inactive; ASAP1 inh: inactive; CTSL1 counter: 18; ARFGAP1 inh: inactive

Results for Cc1ccc(C(=O)NCc2ccco2)cc1[N+](=O)[O-] ?
HCV core dimer: inactive; NPR2 activator: inactive; GC-A act: inactive; ASAP1 inh: inactive; CTSL1 counter: inactive; ARFGAP1 inh: inactive

What do the screens show for `CC1(C)Cc2c(C#N)c(N3CCN(C(=O)c4ccccc4Cl)CC3)nc(-c3ccco3)c2CS1`?
HCV core dimer: 81; NPR2 activator: inactive; GC-A act: inactive; ASAP1 inh: inactive; CTSL1 counter: inactive; ARFGAP1 inh: inactive

What do the screens show for `CCC(C)Oc1ccc(/C=C/c2[nH]c(=O)[nH]c(=O)c2[N+](=O)[O-])cc1OC` (stereo not given)?
HCV core dimer: inactive; NPR2 activator: inactive; GC-A act: inactive; ASAP1 inh: inactive; CTSL1 counter: inactive; ARFGAP1 inh: inactive

How did Cc1cccc(C)c1NC(=O)CSc1nc(-c2ccco2)cc(C(F)(F)F)n1 do in these assays?
HCV core dimer: inactive; NPR2 activator: inactive; GC-A act: 57; ASAP1 inh: inactive; CTSL1 counter: inactive; ARFGAP1 inh: inactive

Results for COc1ccc(/C=N\NC(=O)/C(=C\Nc2nccc(C)n2)NC(=O)c2ccccc2)cc1 ?
HCV core dimer: inactive; NPR2 activator: inactive; GC-A act: inactive; ASAP1 inh: inactive; CTSL1 counter: 20.1; ARFGAP1 inh: inactive

What do the screens show for `CC1=CCP(=O)(c2ccccc2)C1` (stereo not given)?
HCV core dimer: inactive; NPR2 activator: inactive; GC-A act: inactive; ASAP1 inh: inactive; CTSL1 counter: inactive; ARFGAP1 inh: inactive

Results for O=C(CSc1nc2ccccc2c(=O)n1-c1ccccc1)N1CCCc2ccccc21 ?
HCV core dimer: inactive; NPR2 activator: inactive; GC-A act: inactive; ASAP1 inh: inactive; CTSL1 counter: 36; ARFGAP1 inh: inactive

How did COc1cccc2sc3cc(C#Cc4ccccn4)ccc3c(=O)c12 do in these assays?
NPR2 activator: inactive; GC-A act: inactive; ASAP1 inh: inactive; ARFGAP1 inh: inactive

How did O=C1C=C(Nc2ccccc2O)c2ccccc2C1=O do in these assays?
HCV core dimer: inactive; ASAP1 inh: inactive; CTSL1 counter: 22.4; ARFGAP1 inh: inactive

Results for CC(=O)Nc1nonc1NC(C)=O ?
HCV core dimer: inactive; NPR2 activator: inactive; GC-A act: inactive; ASAP1 inh: inactive; CTSL1 counter: inactive; ARFGAP1 inh: inactive

How did CCOc1ccc2nc(COC(=O)c3ccco3)c(C(C)=O)[n+]([O-])c2c1 do in these assays?
HCV core dimer: inactive; NPR2 activator: inactive; GC-A act: inactive; ASAP1 inh: inactive; CTSL1 counter: inactive; ARFGAP1 inh: inactive

Results for O=C(/C=C/c1ccc(Cl)cc1Cl)OCC(=O)N1CCCC1 ?
NPR2 activator: inactive; GC-A act: 41; ASAP1 inh: inactive; ARFGAP1 inh: inactive
